A selection: hits, their analogues and other compounds. The true share with any hit is near 5%.
Beta apoptosis: blocks beta cell apoptosis | INS-1E cytokine-induced death, ATP luminescence, 48 h; percent of positive-control rescue, neutral wells zero | protection from apoptosis, % (no concentration beside the values) | 300,000 tested, 0.8% active | AID 435005;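 active = Every replicate reaches about 75%, or at least half do and their mean reaches it too, limit read from the data; inconclusive = At least half of replicates reach the limit but their mean does not; inactive = Under half of replicates reach the limit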;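 note: 0% = cytokine-treated negative control wells and 100% = positive control rescue; higher means more ATP so stronger rescue from cytokine killing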
UPR CHOP act: activators of apoptotic arm of unfolded protein response (CHOP); CHO-CHOP luciferase reporter, UPR activation, luminescence; percent of tunicamycin response over DMSO baseline; AID 449763; activation, % at 10 µM; 330,000 tested, 0.34% active;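 active = at 10 µM dose, activation of 40% or more, normalized to positive control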;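 note: 100% = tunicamycin at 10 µg/mL and 0% = DMSO alone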
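System: CHO-CHOP luciferase reporter cell line; amount: 500 cells/well; buffer or medium: F12 medium containing 10% fetal bovine serum; incubation: 6 h compound exposure at 37 °C after overnight seeding; measured by: luciferase luminescence after 10 min with Steady-Glo reagent; evaluation: % reporter activation, DMSO baseline versus tunicamycin full activation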
CSC inhib: cancer stem cell inhibition | cancer stem cell-like cells viability, luminescence | inhibition, % at 7.5 µM | 300,000 tested, 1.1% active; in the data active = inhibition above about 75%; inconclusive = no clear call, values can overlap the other calls; tested in HMLE shEcad cells
XBP1 UPR activ: adaptive UPR (XBP1) activation | CHO-XBP1 luciferase reporter, IRE1-XBP1 UPR activation, luminescence; percent of tunicamycin response, DMSO as zero | activation, % at 20 µM | 330,000 tested, 0.33% active;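 active = versus positive control, 20 µM dose yields 30% or more activation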;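 note: 100% = tunicamycin at 10 µg/mL and 0% = DMSO only wells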
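Material: CHO cell line with stable XBP1 luciferase reporter; buffer or medium: F12 medium containing 10% fetal bovine serum; compound: single point, 20 µM final compound, 1% DMSO; incubation: 6 h treatment, 37 °C; measured by: glow luminescence from Steady-Glo reagent; evaluation: activation, % of tunicamycin; control set: tunicamycin high, DMSO low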
Mdm2-MdmX inh: inhibitors of human Mdm2/MdmX interaction; SaOS-2 split-luciferase Mdm2/MdmX complementation, luminescence; 330,000 tested, 3% active; O15151+Q00987; inhibition, % at 8 µM;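 active = inhibition of at least 50% at 8 µM in the primary screen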
Target sequence (O15151 whole entry, looked up): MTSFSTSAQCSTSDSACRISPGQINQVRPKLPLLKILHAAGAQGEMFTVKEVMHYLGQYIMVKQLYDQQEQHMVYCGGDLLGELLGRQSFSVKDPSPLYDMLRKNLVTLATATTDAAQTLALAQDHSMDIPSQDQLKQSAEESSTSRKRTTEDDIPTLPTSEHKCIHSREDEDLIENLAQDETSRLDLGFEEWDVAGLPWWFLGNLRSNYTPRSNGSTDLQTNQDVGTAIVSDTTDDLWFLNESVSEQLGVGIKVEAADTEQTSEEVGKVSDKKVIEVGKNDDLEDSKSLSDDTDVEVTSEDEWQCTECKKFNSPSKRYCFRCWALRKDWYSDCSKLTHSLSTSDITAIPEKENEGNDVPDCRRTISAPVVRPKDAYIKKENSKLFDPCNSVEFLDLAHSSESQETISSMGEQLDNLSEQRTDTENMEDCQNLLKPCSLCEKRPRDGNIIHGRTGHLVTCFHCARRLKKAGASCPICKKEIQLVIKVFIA
Target sequence (Q00987 whole entry, looked up): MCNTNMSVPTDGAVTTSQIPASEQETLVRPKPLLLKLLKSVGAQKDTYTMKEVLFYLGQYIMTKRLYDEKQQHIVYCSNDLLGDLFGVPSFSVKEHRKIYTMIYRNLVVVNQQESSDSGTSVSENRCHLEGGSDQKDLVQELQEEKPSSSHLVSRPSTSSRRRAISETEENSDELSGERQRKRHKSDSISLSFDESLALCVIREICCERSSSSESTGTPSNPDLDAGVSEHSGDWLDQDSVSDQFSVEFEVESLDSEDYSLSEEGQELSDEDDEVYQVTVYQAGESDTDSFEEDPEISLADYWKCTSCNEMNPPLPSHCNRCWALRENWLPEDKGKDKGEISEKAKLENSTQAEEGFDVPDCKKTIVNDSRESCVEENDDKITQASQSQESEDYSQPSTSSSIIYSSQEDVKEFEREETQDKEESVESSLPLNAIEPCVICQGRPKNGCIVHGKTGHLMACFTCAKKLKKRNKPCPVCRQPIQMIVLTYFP
T cruzi repl: blocks replication of Trypanosoma cruzi | T. cruzi beta-gal in NIH3T3, luminescence, 90 h | inhibition, % (test concentration not listed) | 300,000 tested, 1.4% active;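 active = mean inhibition across valid replicates above about 55%, limit read from the data; inconclusive = mean below that limit but half or more replicates reach it; inactive = mean below it, under half of replicates reach it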;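 note: signal also drops with host cell toxicity which is not excluded here; 0% = plate median of DMSO wells and 100% = zero luminescence signal; higher percent means less beta-gal luminescence so fewer parasites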
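Assay system: NIH/3T3 host cells with β-galactosidase reporter T. cruzi; input: 5,000 host fibroblasts per well; compound: single 50 nL compound addition per well in DMSO; timing: ≥90 h infection period, 3 h prior cell attachment; measured by: GalScreen β-gal luminescence, detergent lysis, 60 min; evaluation: percent inhibition of parasite-derived β-gal signal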
Mdm2 MdmX conf: confirmation of human Mdm2/MdmX interaction inhibitors. inhibition, % at 8 µM. shares compounds with Mdm2-MdmX inh. Mdm2-MdmX binding, luminescent assay. 10,000 tested, 55% active. AID 489028; in the data active = inhibition above about 40%
Full FLuc ctr: inhibits full-length luciferase, flagging false Mdm2/MdmX hits; shares compounds with Mdm2-MdmX inh; SaOS-2 full-length luciferase counterscreen, luminescence; inhibition, % at 8 µM; 6,200 tested, 77% active; AID 504607;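 active = mean inhibition at 8 µM reaching about 37%, which flags the compound as non-specific, limit read from the data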;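 note: p53-null SaOS-2 cells with luciferase driven by a doxycycline-inducible promoter; compound on cells about two nights before reading with doxycycline added after day one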
The depositor's hits bear a star; ? = inconclusive; . = no result shown.

SMILES	Beta apoptosis	UPR CHOP act	CSC inhib	XBP1 UPR activ	Mdm2-MdmX inh	T cruzi repl	Mdm2 MdmX conf	others
CN1CCN(C2=Cc3cc(Cl)ccc3Sc3cc(F)ccc32)CC1	.	2.1	112.6*	12.7	51.4*	38.5	16.9
COC1=CC(=O)c2ccccc2C1=O	.	3.3	.	-1.6	50.9*	.	10.8
Cc1nn(-c2ccc(F)cc2)c2nc(N)c(C#N)c(-c3ccc(O)c(O)c3)c12	-1.7	4.3	30.6	6.4	61.1*	59.2*	29.4
CC(C)(CNC(=O)CNC(=O)c1ccc(Cl)cc1Cl)N1CCOCC1	.	-0.3	.	-2.7	16.7	.	.
CC(=O)OC(C)(C)/C=C/C(=O)[C@](C)(O)C1[C@H](O)C[C@@]2(C)C3CC=C4C(C=C(O[C@@H]5O[C@H](CO)[C@@H](O)[C@H](O)[C@H]5O)C(=O)C4(C)C)[C@]3(C)C(=O)C[C@]12C (stereo partly drawn)	34.1	8.0	10.2	0.5	96.1*	.	-8.5
O=C(NC(=S)Nc1ccc(F)c(Cl)c1)C1CC1	-1.5	-0.7	3.9	-1.1	14.7	-15.9	.
COc1ccc(Cn2c3ccc(OC)cc3c3nc4ccccc4nc32)cc1	-2.2	-1.2	?	-0.3	51.4*	-2.3	24.4
CCNc1c(NC(=O)C2CCC(C)CC2)c(=O)oc2ccccc12 (stereo not drawn)	3.5	0.4	.	-4.4	8.0	3.6	.
O=C(NC1(Cc2ccccc2)CCN(Cc2ccc(-c3ccccc3)cc2)C1=O)c1ccccc1 (stereo not drawn)	13.3	4.1	49.0	-3.0	63.2*	.	40.9*	Full FLuc ctr=77.2*
CN(C)c1nc(-c2cccnc2)nc(-c2ccccc2)c1C#N	3.1	.	5.0	.	.	6.8	.
CCOC(=O)C1=C(c2ccccc2)NC(N)=NC1c1ccc(OCc2ccc(Cl)cc2)c(OC)c1 (stereo not drawn)	-11.1	3.2	75.5*	5.1	100.3*	21.2	59.8*	Full FLuc ctr=94.4*
Cc1ccc(C2=NCCn3c2c2ccccc2[n+]3[O-])cc1	-2.0	0.4	-14.9	1.9	6.2	-22.4	.
Cc1cccc(NC(=O)CSc2nc3ccccc3nc2N2CCCC2)c1	-2.6	2.4	24.7	-1.6	84.8*	-0.7	45.4*	Full FLuc ctr=80.9*
COc1cc(C(=O)Nc2ccc3c(c2)Cc2ccccc2-3)cc(OC)c1OC	5.3	1.8	25.1	3.9	47.5	-13.5	.
C=CC(=O)Nc1cccc(Oc2cc(Cl)nc3[nH]ccc23)c1	-6.2	2.6	.	-2.3	80.4*	.	71.7*	Full FLuc ctr=42.4*
COc1ccc(-c2[nH]ncc2N=Nc2ccccc2)cc1	-14.0	1.9	94.0*	1.8	65.7*	6.4	57.9*	Full FLuc ctr=85.2*
O=C(O)c1ccc(Sc2nnnn2-c2ccccc2)c([N+](=O)[O-])c1	-11.8	0.1	5.8	-1.3	5.1	-2.1	.
CCCCn1c2nc3ccccc3nc2c2c(=O)n(C(C)CC)cnc21 (stereo not drawn)	7.5	-2.6	-0.9	1.7	17.6	22.6	.
Cc1ccc2nc(N(CCN(C)C)C(=O)c3ccc4ccccc4c3)sc2c1	-5.2	2.8	-12.1	-3.9	10.4	25.9	.
O=C(CCN1C(=O)/C(=C/c2ccccc2F)SC1=S)N[C@@H](CO)Cc1ccccc1	.	0.1	21.4	-5.1	80.0*	-6.1	36.5	Full FLuc ctr=54.0*
CC1(C)CC(=O)C(C(=O)c2ccccc2)C(=O)C1Cl (stereo not drawn)	-2.4	1.4	2.3	0.8	16.4	-2.4	.
CCOC(=O)C1(CCCc2ccccc2)CCN(Cc2cn(CC)nc2C)CC1	7.0	-1.8	38.8	-2.7	11.7	-27.7	.
CCc1ccc(NC(=O)CSc2nc3n[nH]c(C)c3c(=N)n2-c2cccc(OC)c2)cc1	14.9	10.6	6.0	14.0	65.7*	9.1	55.8*	Full FLuc ctr=61.3*
COc1ccc(C(=O)c2cc([N+](=O)[O-])ccc2N2CCCC2)cc1	1.4	-1.0	-12.1	2.1	50.0*	-6.8	63.5*	Full FLuc ctr=52.9*
CCOc1ccc(-c2c(C(=O)N/N=C(\C)c3cccnc3)nnn2-c2nonc2N)cc1	0.5	3.3	-12.3	-0.4	64.0*	1.9	3.8
SMILES	Beta apoptosis	UPR CHOP act	CSC inhib	XBP1 UPR activ	Mdm2-MdmX inh	T cruzi repl	Mdm2 MdmX conf	others
Cc1noc(C)c1COc1ccc(C(=O)OCC(=O)Nc2cccc(S(=O)(=O)N3CCOCC3)c2)cc1	-1.0	-1.0	-9.2	-2.6	4.8	-14.0	.
CSc1cccc(NC(=O)NCc2cccc(CNC(=O)Nc3cccc(SC)c3)c2)c1	.	5.6	.	14.0	55.5*	-3.8	45.9*	Full FLuc ctr=66.8*
FC(F)Oc1ccc(-c2c[n+]3c(n2-c2ccccc2)CCCCC3)cc1	7.7	-0.9	-8.4	0.2	-5.1	35.6	.
CCCCn1c(CCC)nc([N+](=O)[O-])c1Sc1ccc(Cl)cn1	1.6	-1.2	-2.8	-0.8	62.7*	0.1	18.1
Cc1cc(C)c(S(=O)(=O)/N=C2\C=C(NS(=O)(=O)c3ccccc3)C(=O)c3ccccc32)c(C)c1	.	5.3	-7.2	-3.5	35.9	-6.9	.
O=C(N/N=C/c1ccc(-c2ccc(S(=O)(=O)Nc3ncccn3)cc2)o1)c1cc2ccccc2cc1O	0.1	0.9	-4.6	0.8	54.5*	-13.6	36.2
COc1ccc(-c2nc(NC(=O)c3cc(C(C)(C)C)nn3C)sc2C)cc1	85.1*	6.8	80.9*	8.4	60.7*	57.0*	32.1
Cc1ccc(NC(=O)CC2S/C(=N/N=C/C=C/c3ccccc3)NC2=O)cc1Cl (stereo not drawn)	-6.8	4.3	-0.5	0.5	54.0*	-5.9	6.8
Nc1nnc(CC(=O)N/N=C/c2ccc(-c3ccccc3Cl)o2)s1	-5.7	-0.1	-7.6	-1.4	18.4	-1.2	.
O=C(CCCN1C(=O)/C(=C/c2ccccc2Cl)SC1=S)N1CCCC1	-42.1	0.1	13.9	-6.0	76.4*	14.4	30.9
Cc1cc(NS(=O)(=O)c2ccc(NC(=S)NC(=O)c3ccc(Cl)cc3Cl)cc2)no1	.	1.4	4.7	-6.1	24.4	1.9	.
CC1=CC(=O)C(C(C)C)=C/C1=N\OC(=O)c1cccc2nc(C)oc12	-4.6	24.1	7.0	-4.3	53.0*	3.5	19.5
